Results published in ChEMBL document CHEMBL1138544, “Solution-phase parallel synthesis and evaluation of anticonvulsant activity of N-substituted-3,4-dihydroisoquinoline-2(1H)-carboxamides” (2009).

Experiments:
Mus musculus [1] = test: Anticonvulsant activity against audiogenic clonus seizures in ip dosed DBA/2 mouse epilepsy model administered 30 mins before auditory simulation; type: functional; details: DBA/2, ip
Outline: (§1)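 DBA/2 mice (sound-seizure susceptible), 8e12 g, 22e25 days old, either sex, groups of 10. Vehicle or each dose given 30 min before auditory stimulation. Latency to and incidence of each seizure phase scored. ED50 for each phase taken from dose-response curves fitted by the Litchfield and Wilcoxon method.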

Mus musculus [2] = test: Anticonvulsant activity against audiogenic tonus seizures in ip dosed DBA/2 mouse epilepsy model administered 30 mins before auditory simulation; type: functional; details: DBA/2, ip; outline: as §1

In the case of COc1cc2c(cc1OC)C(c1ccc(Br)cc1)N(C(=O)NC(C)(C)C)CC2 (centres undefined), the ED50 (Mus musculus [1]) is reported as greater than 35 mg/kg and the ED50 (Mus musculus [2]) is reported as 16.9 mg/kg.
In the case of COc1cc2c(cc1OC)C(c1ccccc1)N(C(=O)NC1CCCC1)CC2 (centres undefined), the ED50 (Mus musculus [1]) is reported as greater than 35 mg/kg and the ED50 (Mus musculus [2]) is reported as 15.1 mg/kg.
Work on CCNC(=O)N1CCc2cc(OC)c(OC)cc2C1c1ccc(Cl)cc1 (centres undefined) yielded an ED50 (Mus musculus [1]) of 30.4 mg/kg and an ED50 (Mus musculus [2]) of 14.2 mg/kg.
CCNC(=O)N1CCc2cc(OC)c(OC)cc2C1c1ccc(F)cc1 (centres undefined) showed an ED50 (Mus musculus [1]) greater than 35 mg/kg and an ED50 (Mus musculus [2]) greater than 35 mg/kg.
Work on COc1cc2c(cc1OC)C(c1ccc(Cl)cc1)N(C(C)=O)CC2 (centres undefined) yielded an ED50 (Mus musculus [1]) of 2.25 mg/kg and an ED50 (Mus musculus [2]) of 1.22 mg/kg.
For COc1cc2c(cc1OC)C(c1ccccc1)N(C(=O)NC(C)(C)C)CC2 (centres undefined), the ED50 (Mus musculus [1]) was 27.5 mg/kg and the ED50 (Mus musculus [2]) was 13.9 mg/kg.
CCCCNC(=O)N1CCc2cc(OC)c(OC)cc2C1c1ccc(F)cc1 (centres undefined) gave an ED50 (Mus musculus [1]) greater than 35 mg/kg and an ED50 (Mus musculus [2]) of 13.7 mg/kg.
CCCCNC(=O)N1CCc2cc(OC)c(OC)cc2C1c1ccc(Cl)cc1 (centres undefined) showed an ED50 (Mus musculus [1]) greater than 35 mg/kg and an ED50 (Mus musculus [2]) of 16.5 mg/kg.
Compound CCCNC(=O)N1CCc2cc(OC)c(OC)cc2C1c1ccccc1 (centres undefined) has an ED50 (Mus musculus [1]) greater than 35 mg/kg and an ED50 (Mus musculus [2]) of 18.1 mg/kg.
Work on COc1cc2c(cc1OC)C(c1ccccc1)N(C(=O)NC1CCCCC1)CC2 (centres undefined) yielded an ED50 (Mus musculus [1]) of 26.9 mg/kg and an ED50 (Mus musculus [2]) of 9.38 mg/kg.
With CCNC(=O)N1CCc2cc(OC)c(OC)cc2C1c1ccc(Br)cc1 (centres undefined) the ED50 (Mus musculus [1]) was greater than 35 mg/kg and the ED50 (Mus musculus [2]) was greater than 35 mg/kg.
For COc1cc2c(cc1OC)C(c1ccc(F)cc1)N(C(=O)NC(C)C)CC2 (centres undefined), the ED50 (Mus musculus [1]) was greater than 35 mg/kg and the ED50 (Mus musculus [2]) was 17.3 mg/kg.
COc1cc2c(cc1OC)C(c1ccc(Br)cc1)N(C(=O)NC1CCCCC1)CC2 (centres undefined) was tested, and the ED50 (Mus musculus [1]) was greater than 35 mg/kg and the ED50 (Mus musculus [2]) was 19.3 mg/kg.
Work on NCC1(CC(=O)O)CCCCC1 [GABAPENTIN] yielded an ED50 (Mus musculus [1]) greater than 35 mg/kg and an ED50 (Mus musculus [2]) of 21.5 mg/kg.
Compound COc1cc2c(cc1OC)C(c1ccc(Cl)cc1)N(C(=O)NC(C)C)CC2 (centres undefined) has an ED50 (Mus musculus [1]) greater than 35 mg/kg and an ED50 (Mus musculus [2]) of 26.1 mg/kg.
In the case of COc1cc2c(cc1OC)C(c1ccc(Cl)cc1)N(C(=O)NC1CCCC1)CC2 (centres undefined), the ED50 (Mus musculus [1]) is reported as greater than 35 mg/kg and the ED50 (Mus musculus [2]) is reported as 12.1 mg/kg.
Compound COc1cc2c(cc1OC)C(c1ccc(Br)cc1)N(C(=O)CN1CCCCC1)CC2 (centres undefined) has an ED50 (Mus musculus [1]) of 5.99 mg/kg and an ED50 (Mus musculus [2]) of 3.86 mg/kg.
Work on CCCNC(=O)N1CCc2cc(OC)c(OC)cc2C1c1ccc(F)cc1 (centres undefined) yielded an ED50 (Mus musculus [1]) greater than 35 mg/kg and an ED50 (Mus musculus [2]) of 26.9 mg/kg.
With COc1cc2c(cc1OC)C(c1ccccc1)N(C(=O)NC(C)C)CC2 (centres undefined) the ED50 (Mus musculus [1]) was greater than 35 mg/kg and the ED50 (Mus musculus [2]) was greater than 35 mg/kg.
In the case of COc1cc2c(cc1OC)C(c1ccc(F)cc1)N(C(=O)NC1CCCC1)CC2 (centres undefined), the ED50 (Mus musculus [1]) is reported as 27.7 mg/kg and the ED50 (Mus musculus [2]) is reported as 7.24 mg/kg.
With CCCNC(=O)N1CCc2cc(OC)c(OC)cc2C1c1ccc(Cl)cc1 (centres undefined) the ED50 (Mus musculus [1]) was greater than 35 mg/kg and the ED50 (Mus musculus [2]) was 23.4 mg/kg.
In the case of CCCC(CCC)C(=O)O [VALPROIC ACID], the ED50 (Mus musculus [1]) is reported as 20.3 mg/kg and the ED50 (Mus musculus [2]) is reported as 9.9 mg/kg.
With CCNC(=O)N1CCc2cc(OC)c(OC)cc2C1c1ccccc1 (centres undefined) the ED50 (Mus musculus [1]) was 32.5 mg/kg and the ED50 (Mus musculus [2]) was 11.9 mg/kg.
In the case of CCCCNC(=O)N1CCc2cc(OC)c(OC)cc2C1c1ccccc1 (centres undefined), the ED50 (Mus musculus [1]) is reported as 31.7 mg/kg and the ED50 (Mus musculus [2]) is reported as 11 mg/kg.
With COc1cc2c(cc1OC)C(c1ccc(F)cc1)N(C(=O)NC(C)(C)C)CC2 (centres undefined) the ED50 (Mus musculus [1]) was greater than 35 mg/kg and the ED50 (Mus musculus [2]) was 18.7 mg/kg.
Work on COc1cc2c(cc1OC)C(c1ccc(Cl)cc1)N(C(=O)NC1CCCCC1)CC2 (centres undefined) yielded an ED50 (Mus musculus [1]) greater than 35 mg/kg and an ED50 (Mus musculus [2]) of 14.2 mg/kg.
COc1cc2c(cc1OC)C(c1ccc(Br)cc1)N(C(=O)NC1CCCC1)CC2 (centres undefined) showed an ED50 (Mus musculus [1]) greater than 35 mg/kg and an ED50 (Mus musculus [2]) of 14.7 mg/kg.
Work on CCCCNC(=O)N1CCc2cc(OC)c(OC)cc2C1c1ccc(Br)cc1 (centres undefined) yielded an ED50 (Mus musculus [1]) greater than 35 mg/kg and an ED50 (Mus musculus [2]) of 15.5 mg/kg.
COc1cc2c(cc1OC)C(c1ccc(Cl)cc1)N(C(=O)NC(C)(C)C)CC2 (centres undefined) was tested, and the ED50 (Mus musculus [1]) was 30.6 mg/kg and the ED50 (Mus musculus [2]) was 13.8 mg/kg.
For CCCNC(=O)N1CCc2cc(OC)c(OC)cc2C1c1ccc(Br)cc1 (centres undefined), the ED50 (Mus musculus [1]) was greater than 35 mg/kg and the ED50 (Mus musculus [2]) was 31.2 mg/kg.
Compound COc1cc2c(cc1OC)C(c1ccc(F)cc1)N(C(=O)NC1CCCCC1)CC2 (centres undefined) has an ED50 (Mus musculus [1]) greater than 35 mg/kg and an ED50 (Mus musculus [2]) greater than 35 mg/kg.
COc1cc2c(cc1OC)C(c1ccc(Br)cc1)N(C(=O)NC(C)C)CC2 (centres undefined) gave an ED50 (Mus musculus [1]) greater than 35 mg/kg and an ED50 (Mus musculus [2]) of 23.6 mg/kg.
